Calls of active or inactive are those of the source.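 How the source made its calls: active means signal-lowering compounds whose fitted half-maximal concentration is at most ten times the top tested dose; inconclusive means flat fit at 30 to 70% inhibition, or poor fit; inactive means the rest.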

System in the first assay: not listed separately
The experiment in a line: yeast GRE-lacZ reporter Hsp90 inhibition – S. cerevisiae, luminescence, dry powder, set 2, dose response (AID 504390). Particulars: S. cerevisiae GRE-lacZ reporter, Hsp90 function, luminescence; at 26 µM (top of the series). The procedure, abridged: (§1)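 System: yeast GRE-driven β-galactosidase reporter strain; medium: SD-ADE yeast medium; probe or stimulus: DOC steroid, 20 µM stock; doses: pin-transferred compounds; times: 75 min compound and steroid exposure, 30 °C, shaking; detection: β-galactosidase luminescence after 25 min development at 30 °C; controls: radicicol 5 µM as positive control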
For the compound `O=C(Cn1c2ccc(F)cc2c2nc3n(c(=O)c21)CCS3)N1CCCC1`, the activity change, negative = inhibition is 39.4% (inactive).

For the compound `O=C(Cn1c2ccccc2c2nc3n(c(=O)c21)CCS3)N1CCC(F)(F)CC1`, the activity change, negative = inhibition was 4.34% (inactive).

For `CCc1nn(CC(=O)OC)c2ccccc12`, the activity change, negative = inhibition was 35.3% (inactive).

Regarding `O=C(Cn1c2ccccc2c2nc3n(c(=O)c21)CCS3)N1CCC(F)(F)C1`, the activity change, negative = inhibition is 29.5% (inactive).

For `COC(=O)n1nc(-c2ccccc2)c2ccccc21`, the activity change, negative = inhibition is 10.4% (inactive).

Consider `O=C(O)Cn1c2ccccc2c2nc3n(c(=O)c21)CCS3`, for which the activity change, negative = inhibition was 10.8% (inactive).

For `O=C(Cn1c2ccccc2c2nc3n(c(=O)c21)CCS3)N1CC=CC1`, the activity change, negative = inhibition was 20.7% (inactive).

On to `CC1(O)CN(C(=O)Cn2c3ccccc3c3nc4n(c(=O)c32)CCS4)C1`, for which the activity change, negative = inhibition was 25.6% (inactive).

Regarding `O=C(Cn1c2ccccc2c2nc3n(c(=O)c21)CCS3)N1CCCC1`, the activity change, negative = inhibition was -14.7% (inactive).

Take `COC(=O)Cn1nc(C2CC2)c2ccccc21`: the activity change, negative = inhibition was -20.4% (inactive).

As for `CN1CCN(C(=O)Cn2c3ccccc3c3nc4n(c(=O)c32)CCS4)CC1`, the activity change, negative = inhibition is 52.6% (inactive).

Consider `c1ccc(-c2nn(Cc3nnco3)c3ccccc23)cc1`, for which the activity change, negative = inhibition is -30.7% (inactive).

The subject of the next assay is S. cerevisiae GRE-lacZ reporter, Hsp90 function, luminescence. The assay is described as above.
Settings: not given
In outline: as §1
Regarding `COC(=O)Cn1nc(-c2cccc(OC)c2)c2ccccc21`, the half-maximal activity concentration (AC50) is 4.18 µM.

With `COC(=O)Cn1nc(C2CCCCC2)c2ccccc21`, the half-maximal activity concentration (AC50) was 3.56 µM.

For the compound `COC(=O)Cn1nc(C(C)(C)C)c2ccccc21`, the AC50 is 20.7 µM.

With `COC(=O)Cn1nc(-c2cccc(C)c2)c2ccccc21`, the AC50 was 3.59 µM.

Regarding `O=C(Cn1c2ccccc2c2nc3n(c(=O)c21)CCS3)N1CCCCC1`, the AC50 was 26.1 µM.

For the compound `COC(=O)Cn1nc(-c2ccccc2)c2cccnc21`, the concentration at half-maximal activity (AC50) is 25.8 µM.

In general, AC50 refers to the midpoint of the concentration-response curve, whichever way the signal moves.

The values above are taken from PubChem BioAssay AID504390 (Broad Institute, 2011).
